Active and inactive are the calls of the source. No cut-off for these calls is given here.
Columns and labels:
[1] = species: Rattus norvegicus; experiment: Effect on 5-HTP accumulation in limbic system of rat; Inactive; format: functional, organism-based
[2] = species: Rattus norvegicus; experiment: Effect on 5-HTP accumulation in striatum of rat; Inactive; format: functional, organism-based
[3] = species: Rattus norvegicus; experiment: Effect on dopamine accumulation in hemispheres of rat; Inactive; format: functional, organism-based
[4] = species: Rattus norvegicus; experiment: Effect on dopamine accumulation in limbic system of rat.; format: functional
[5] = species: Rattus norvegicus; experiment: Effect on dopamine accumulation in striatum of rat.; format: functional
[6] = species: Rattus norvegicus; experiment: Effect on 5-HTP accumulation in hemispheres of rat; Inactive; format: functional, organism-based
[7] = tested on: Rattus norvegicus; experiment: post-synaptic effect was assayed by the increase in locomotor activity (reserpine pretreatment), at 0.25 umol/kg; format: functional
Method in brief: (§1)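 Male Sprague-Dawley rats pretreated sc in the neck with reserpine (5 mg/kg), then given the compound sc in the neck (n = 4). Placed singly in motility meters immediately after dosing; locomotor counts accumulated over 0–30 min. Student's t test.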

[8] = species: Rattus norvegicus; experiment: Apparent kinetic constant(Vmax) for the O-Methylation on crude rat liver microsomes at 1 mg of protein; format: functional
[9] = Ratio of Km to that Vmax in crude rat liver microsomes was determined; settings: Microsome
[10] = species: Rattus norvegicus; experiment: Apparent kinetic constant(Km) for the O-Methylation on crude rat liver microsomes.; format: functional, organism-based
[11] = species: Rattus norvegicus; experiment: Effect on 5-HTP accumulation in limbic system of rat.; format: functional
[12] = species: Rattus norvegicus; experiment: Effect on 5-HTP accumulation in striatum of rat.; format: functional
[13] = species: Rattus norvegicus; experiment: Effect on dopamine accumulation in limbic system of rat; Inactive; format: functional, organism-based
[14] = species: Rattus norvegicus; experiment: Effect on dopamine accumulation in striatum of rat; Inactive; format: functional, organism-based
[15] = species: Rattus norvegicus; experiment: Effect on 5-HTP accumulation in hemispheres of rat.; format: functional
[16] = tested on: Rattus norvegicus; experiment: post-synaptic effect was assayed by the increase in locomotor activity (reserpine pretreatment), at 12.5 umol/kg; format: functional; method in brief: as §1
[17] = tested on: Rattus norvegicus; experiment: Brain Concentration at 25 (umol/kg, sc) with tropolone pretreatment in rat striatum; format: functional, organism-based
Method in brief: (§2)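 Male Wistar rats dosed sc in the neck with compound in saline (1 mL/kg), with or without tropolone pretreatment. Killed by decapitation 45 min later; striatum, cerebellum and cortex dissected and frozen at -80 °C. Perchloric acid extracts purified over Sephadex G10 and the formic acid eluate analysed by reversed-phase HPLC with electrochemical detection. Mean ± SEM, n = 4.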

[18] = tested on: Rattus norvegicus; experiment: Brain Concentration at 25 (umol/kg, sc) with tropolone pretreatment in rat cerebellum; format: functional, organism-based; method in brief: as §2
[19] = tested on: Rattus norvegicus; experiment: Brain Concentration at 25 (umol/kg, sc) with tropolone pretreatment in rat cortex; format: functional, organism-based; method in brief: as §2
[20] = tested on: Rattus norvegicus; experiment: Brain Concentration of 5,6-di-OH-DPAT after 25 (umol/kg) sc administration with tropolone pretreatment in rat cerebellum; format: functional, organism-based; method in brief: as §2
[21] = tested on: Rattus norvegicus; experiment: Brain Concentration at 25 (umol/kg, sc) without tropolone pretreatment in rat cerebellum; format: functional, organism-based; method in brief: as §2
[22] = tested on: Rattus norvegicus; experiment: Brain Concentration at 25 (umol/kg, sc) without tropolone pretreatment in rat cortex; format: functional, organism-based; method in brief: as §2
[23] = tested on: Rattus norvegicus; experiment: Brain Concentration at 25 (umol/kg, sc) without tropolone pretreatment in rat striatum; format: functional, organism-based; method in brief: as §2
[24] = tested on: Rattus norvegicus; experiment: Brain Concentration of 5,6-di-OH-DPAT after 25 (umol/kg) sc administration with tropolone pretreatment in rat cortex; format: functional, organism-based; method in brief: as §2
[25] = tested on: Rattus norvegicus; experiment: Brain Concentration of 5,6-di-OH-DPAT after 25 (umol/kg) sc administration without tropolone pretreatment in rat cerebellum; format: functional, organism-based; method in brief: as §2
[26] = tested on: Rattus norvegicus; experiment: Brain Concentration of 5,6-di-OH-DPAT after 25 (umol/kg) sc administration without tropolone pretreatment in rat cortex; format: functional, organism-based; method in brief: as §2
[27] = tested on: Rattus norvegicus; experiment: Brain Concentration of 5,6-di-OH-DPAT after 25 (umol/kg) sc administration without tropolone pretreatment in rat striatum; format: functional, organism-based; method in brief: as §2
[28] = species: Rattus norvegicus; experiment: Apparent kinetic constant(Km) for the aromatic hydroxylation on crude rat liver microsomes.; format: functional, organism-based
Method in brief: (§3)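 Crude rat liver microsomes (0.5 mg protein/mL) were incubated with substrate at 37 °C for 3 min in 0.1 M Tris, pH 7.4, with 0.1 mM NADPH and MgCl₂. The reaction was stopped with perchloric acid. Catechol products in the supernatant were measured by HPLC with electrochemical detection. Apparent Km and Vmax came from Lineweaver-Burk plots of 3–4 substrate concentrations, each run in triplicate.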

[29] = tested on: Rattus norvegicus; experiment: Brain Concentration of 5,6-di-OH-DPAT after 25 (umol/kg) sc administration with tropolone pretreatment in rat striatum; format: functional, organism-based; method in brief: as §2
[30] = species: Rattus norvegicus; experiment: Apparent kinetic constant(Vmax) for the aromatic hydroxylation on crude rat liver microsomes at 1 mg of protein; format: functional; method in brief: as §3
[31] = tested on: Rattus norvegicus; experiment: Brain Concentration of 7,8-di-OH-DPAT after 15(umol/kg) sc administration without tropolone pretreatment in rat cortex; format: functional, organism-based; method in brief: as §2
[32] = tested on: Rattus norvegicus; experiment: Brain Concentration of 7,8-di-OH-DPAT after 15(umol/kg) sc administration without tropolone pretreatment in rat striatum; format: functional, organism-based; method in brief: as §2
[33] = tested on: Rattus norvegicus; experiment: Brain Concentration at 15(umol/kg, sc) with tropolone pretreatment in rat cerebellum; format: functional, organism-based; method in brief: as §2
[34] = tested on: Rattus norvegicus; experiment: Brain Concentration at 15(umol/kg, sc) with tropolone pretreatment in rat cortex; format: functional, organism-based; method in brief: as §2
[35] = tested on: Rattus norvegicus; experiment: Brain Concentration at 15(umol/kg, sc) with tropolone pretreatment in rat striatum; format: functional, organism-based; method in brief: as §2
[36] = tested on: Rattus norvegicus; experiment: Brain Concentration at 15(umol/kg, sc) without tropolone pretreatment in rat cerebellum; format: functional, organism-based; method in brief: as §2
[37] = tested on: Rattus norvegicus; experiment: Brain Concentration at 15(umol/kg, sc) without tropolone pretreatment in rat cortex; format: functional, organism-based; method in brief: as §2
[38] = tested on: Rattus norvegicus; experiment: Brain Concentration of 7,8-di-OH-DPAT after 15(umol/kg) sc administration with tropolone pretreatment in rat cerebellum; format: functional, organism-based; method in brief: as §2
[39] = tested on: Rattus norvegicus; experiment: Brain Concentration of 7,8-di-OH-DPAT after 15(umol/kg) sc administration with tropolone pretreatment in rat cortex; format: functional, organism-based; method in brief: as §2
[40] = tested on: Rattus norvegicus; experiment: Brain Concentration of 7,8-di-OH-DPAT after 15(umol/kg) sc administration with tropolone pretreatment in rat striatum; format: functional, organism-based; method in brief: as §2
[41] = tested on: Rattus norvegicus; experiment: Brain Concentration of 7,8-di-OH-DPAT after 15(umol/kg) sc administration without tropolone pretreatment in rat cerebellum; format: functional, organism-based; method in brief: as §2
[42] = tested on: Rattus norvegicus; experiment: Brain Concentration at 15(umol/kg, sc) without tropolone pretreatment in rat striatum; format: functional, organism-based; method in brief: as §2
[43] = species: Rattus norvegicus; experiment: Effect on dopamine accumulation in hemispheres of rat.; format: functional
[44] = tested on: Rattus norvegicus; experiment: post-synaptic effect was assayed by the increase in locomotor activity (reserpine pretreatment), at 3.15 umol/kg; format: functional; method in brief: as §1

Row | Compound | ED50 [1] | ED50 [2] | ED50 [3] | ED50 [4] | ED50 [5] | ED50 [6] | Vmax [8] | Ratio [9] | Km [10] | ED50 [11] | ED50 [12] | ED50 [15] | other results
1 | CCCN(CCC)C1CCc2c(ccc(O)c2O)C1 (configuration not stated) | inactive | inactive | inactive | 0.007 µmol/kg | 0.007 µmol/kg | inactive | 400 pM/min | 5000 | 80 µM | – | – | – | Motor activity [7]: <529
2 | CCCN(CCC)C1CCc2cccc(OC)c2C1 (configuration not stated) | – | – | – | – | – | – | – | – | – | 0.34 µmol/kg | 0.29 µmol/kg | 0.23 µmol/kg | ED50 [13]: inactive; ED50 [14]: inactive
3 | CCCN(CCC)[C@@H]1CCc2ccc(O)cc2C1 | inactive | inactive | inactive | 0.18 µmol/kg | 0.17 µmol/kg | inactive | – | – | – | – | – | – | –
4 | CCCN(CCC)C1CCc2c(ccc(O)c2OC)C1 (configuration not stated) | inactive | inactive | inactive | 0.16 µmol/kg | 0.125 µmol/kg | inactive | – | – | – | – | – | – | Motor activity [16]: <204
5 | CCCN(CCC)C1CCc2c(cccc2OC)C1 (configuration not stated) | inactive | inactive | inactive | 0.013 µmol/kg | 0.018 µmol/kg | inactive | – | – | – | – | – | – | –
6 | CCCN(CCC)C1CCc2ccc(O)c(OC)c2C1 (configuration not stated) | – | – | inactive | 0.314 µmol/kg | 0.35 µmol/kg | – | – | – | – | 1.49 µmol/kg | 2.06 µmol/kg | 1.62 µmol/kg | Motor activity [16]: <149
7 | CCCN(CCC)C1CCc2c(O)cccc2C1 (configuration not stated) [5-OH-DPAT] | inactive | inactive | inactive | 0.011 µmol/kg | 0.009 µmol/kg | inactive | – | 19600 | – | – | – | – | Concentration [17]: 11.9 nM/g; Concentration [18]: 9.4 nM/g; Concentration [19]: 12.7 nM/g; Concentration [20]: 0.3 nM/g; Concentration [21]: 8.5 nM/g; Concentration [22]: 12.1 nM/g; Concentration [23]: 10.8 nM/g; Concentration [24]: 0.37 nM/g; Concentration [25]: 0.08 nM/g; Concentration [26]: 0.08 nM/g; Concentration [27]: 0.2 nM/g; Km [28]: 60 µM; Concentration [29]: 0.43 nM/g; Vmax [30]: 1180 pM/min
8 | CCCN1CCC[C@@H](c2ccc(O)c(O)c2)C1 | – | – | – | – | – | – | 37000 pM/min | – | 77 µM | – | – | – | –
9 | CCCN(CCC)C1CCc2cccc(O)c2C1 (configuration not stated) [8-OH-DPAT] | – | – | inactive | – | – | – | – | – | – | 0.048 µmol/kg | 0.045 µmol/kg | 0.068 µmol/kg | Concentration [31]: 0.64 nM/g; Concentration [32]: 0.65 nM/g; Concentration [33]: 9 nM/g; Concentration [34]: 13.2 nM/g; Concentration [35]: 12.3 nM/g; Concentration [36]: 8.1 nM/g; Concentration [37]: 10.7 nM/g; Concentration [38]: 0.54 nM/g; Concentration [39]: 0.7 nM/g; Concentration [40]: 0.58 nM/g; Concentration [41]: 0.5 nM/g; ED50 [13]: inactive; ED50 [14]: inactive; Concentration [42]: 10.3 nM/g
10 | CCCN(CCC)C1CCc2ccc(O)c(O)c2C1 (configuration not stated) | – | – | – | 0.986 µmol/kg | 0.977 µmol/kg | – | 280 pM/min | 117 | 2400 µM | 1.53 µmol/kg | 1.39 µmol/kg | 1.05 µmol/kg | ED50 [43]: 1.75 µmol/kg; Motor activity [44]: <31

Source: ChEMBL document CHEMBL1124121, “Occurrence and pharmacological significance of metabolic ortho-hydroxylation of 5- and 8-hydroxy-2-(di-n-propylamino)tetralin” (1988)
